The list is not random: actives were taken first. Their share in the collection is about 11%.
S1P3 agonist: activates the human S1P3 receptor; Q99500; S1P3 NFAT-BLA reporter cells, agonism, FRET ratio; relative to 1 µM S1P, basal subtracted; activation, % at 4.5 µM; hit rate 0.1% among 60,000;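 active = activation above the screen-wide mean plus 3 SD, cut at about 4.5% in these data, passing the limit was not always enough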
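Assay system: stable CHO line with human S1P3, Gα16, NFAT-BLA reporter; Detection: FRET β-lactamase substrate fluorescence, excitation 405 nm, 460/535 nm emission ratio, background-subtracted; Read-out: percent activation versus median 1 µM S1P response, basal-subtracted, per plate; Incubation: cells plated overnight, compound 4 h 37 °C, substrate 2 h RT.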
M1 ag: activates the M1 muscarinic receptor; CHO-M1 cells, Fluo-4 calcium fluorescence, agonist mode; active compounds read high; B-score at 10 µM; hit rate 3% among 64,000;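 active = fluorescence rise, raw or as B-score row- and column-corrected plate score, outside the 99.7% band of its plate's samples, either direction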
D1 mod: allosterically modulates the human D1 dopamine receptor; HEK293 D1, CRE-luciferase, dopamine EC30 potentiation; actives deviate in either direction; B-score at 10 µM; hit rate 5.9% among 58,000; AID 641;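 active = luminescence count or its row- and column-corrected plate score outside the 99.7% band of the plate's sample wells, on either side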
M1 antag: antagonists of rat M1 muscarinic receptor; AID 628; hit rate 3.4% among 64,000; CHO-M1 cells, Fluo-4 calcium, ACh EC80 antagonist mode; active compounds read low; B-score at 10 µM; P08482;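 active = calcium fluorescence response, raw or row-and-column corrected B-score, differing from the plate sample mean either way at a set confidence level, mostly lower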
S1P1 ag-PAM: S1P1 (human) agonism or agonism potentiation. activation, % at 9.5 µM. hit rate 0.57% among 56,000. S1P1 CRE-bla cells, forskolin, beta-lactamase FRET, potentiator mode; S1P1 agonist co-added at EC20, 2 nM; 100% = saturating reference agonist, 0% = basal. P21453;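 active = activation above a cutoff set at the mean activation of all tested compounds plus 3 SD, cut at about 54% in these data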;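 also: forskolin at 4 µM as EC80 and the EC20 agonist is SEW2871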
Target sequence (P21453 whole entry, looked up): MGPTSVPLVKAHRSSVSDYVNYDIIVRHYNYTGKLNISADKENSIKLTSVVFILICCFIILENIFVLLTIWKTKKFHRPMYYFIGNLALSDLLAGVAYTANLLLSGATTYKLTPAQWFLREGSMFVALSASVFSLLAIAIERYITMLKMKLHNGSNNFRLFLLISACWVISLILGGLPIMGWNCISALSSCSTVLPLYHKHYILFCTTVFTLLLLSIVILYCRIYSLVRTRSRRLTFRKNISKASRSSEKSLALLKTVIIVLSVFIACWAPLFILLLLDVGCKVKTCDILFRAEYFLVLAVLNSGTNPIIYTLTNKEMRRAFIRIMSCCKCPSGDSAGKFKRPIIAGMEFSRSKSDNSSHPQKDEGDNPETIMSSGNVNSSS
D1 PAM confirm: D1 receptor (human) allosteric modulation, confirmed; hit rate 88% among 2,200; luminescence at 10 µM; HEK293 D1 CRE-luciferase, dopamine EC30 potentiation; active compounds read high; AID 642; shares compounds with D1 mod;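 active = luminescence in either of two replicates above the same-plate mean plus 3 SD of the low-dose dopamine control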
D1 ag no DA: D1 (human) signaling in absence of dopamine; shares compounds with D1 mod; luminescence at 10 µM; hit rate 0.8% among 1,900; HEK293 D1 CRE-luciferase, luminescence, no dopamine; active compounds read high; AID 646; in the data active = luminescence above about 3900
Isoprot counter: isoproterenol response counter-screen activity for D1 modulators | luminescence at 10 µM | HEK293 D1 CRE-luciferase, isoproterenol EC30 counter-screen; active compounds read high | shares compounds with D1 mod | hit rate 63% among 2,200;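 active = luminescence in either replicate above plate mean of wells with a partly effective reference agonist dose plus 3 SD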;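 also: isoproterenol raises cAMP through native beta-adrenoceptor Gs so signal bypasses D1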
Each line names hits and unclear results; the compound was inactive in the other large screens (follow-up assays come after a bar, where shown).

CCOC(=O)c1ccccc1NC(=O)c1ccc(NS(C)(=O)=O)cc1	D1 mod 19.2 (no result: S1P1 ag-PAM) | D1 PAM confirm 19196 | D1 ag no DA inactive | Isoprot counter 4308
Cc1csc(Sc2nc3c(c(=O)[nH]c(=O)n3C)n2CCCc2ccccc2)n1	none
CCc1nc(NC(C)C)c2oc3ccccc3c2n1	D1 mod 22 (no result: S1P3 agonist, S1P1 ag-PAM) | D1 PAM confirm 7576 | Isoprot counter 2728
COC(=O)c1ccc(CSc2nc3ccccc3c(=O)n2Cc2ccco2)o1	D1 mod 6.5 | D1 PAM confirm 9240 | D1 ag no DA inactive | Isoprot counter 3296
CNC(=O)c1cc2c(=O)n3cc(C)ccc3nc2n(Cc2ccco2)c1=N	none
CCc1c(C(C)O)oc2ccc3c(C)cc(=O)oc3c12 (centres undefined)	none (no result: S1P1 ag-PAM)
COc1ccc(-c2c3c(=O)n(C)c(=O)n(C)c3cn2-c2cc(OC)ccc2OC)cc1	D1 mod 6.01 | D1 PAM confirm 8244 | D1 ag no DA inactive | Isoprot counter 3484
O=C(CCC(=O)c1ccc(F)cc1)OC1CCOC1=O (centres undefined)	none
c1ccc2c(c1)oc1c(N3CCOCC3)ncnc12	none
COc1ccc(-c2csc(NC(C)=O)n2)cc1OC	D1 mod 6.1 (no result: S1P1 ag-PAM) | D1 PAM confirm 10116 | D1 ag no DA inactive | Isoprot counter 3716
Cc1sc2ncnc(SC(C)C#N)c2c1C (centres undefined)	D1 mod 4.9 | D1 PAM confirm inactive | D1 ag no DA inactive | Isoprot counter inactive
O=C(CSC1=NCCN1)C1COc2ccccc2O1 (centres undefined)	none
O=c1[nH]c(N2CCN(c3ccccc3)CC2)nc2c1CCC2	none (no result: M1 ag, M1 antag)
Cc1ccccc1NC(=O)NCCCN1CCN(C2CCCCC2)CC1	none
Cc1nc(N2CCOCC2)c2oc3ccccc3c2n1	D1 mod 4.6 | D1 PAM confirm 13356 | D1 ag no DA inactive | Isoprot counter 3340
O=C(O)c1ccc(COc2ccccc2Cl)cc1	none
CC(C)CCn1c(SCc2ccc(Cl)cc2)nc2c1c(=O)[nH]c(=O)n2C	D1 mod 14 | D1 PAM confirm 13248 | Isoprot counter 4960
COC(=O)CN(c1ccccn1)S(=O)(=O)c1ccccc1	D1 mod 5.2 | D1 PAM confirm inactive | D1 ag no DA inactive | Isoprot counter inactive
COc1nc(N2CCCC2)nc(-n2cc(-c3ccccc3)nn2)n1	none
O=C(Cn1cnc2ccccc2c1=O)NCc1ccco1	none (no result: S1P1 ag-PAM)
Cc1ccc(-c2nnc(CSc3nc(C)nc4sc(C)c(C)c34)o2)cc1	none
CCOC(=O)c1cc2cc(F)ccc2nc1C	D1 mod 10 | D1 PAM confirm 12456 | D1 ag no DA inactive | Isoprot counter 4064
O=S(=O)(NCCN1CCCC1)c1cccc2cccnc12	none
Cn1c(=O)[nH]c(=O)c2c1nc(N1CCN(Cc3ccccc3)CC1)n2CCCc1ccccc1	none
CCSc1cc(C2C(C(=O)OC)=C(C)NC3=C2C(=O)CCC3)c(C)o1 (centres undefined)	none (no result: S1P1 ag-PAM)
CCOC(=O)c1cc(C(=O)OCC)cc(-n2c(C)cc(C(=O)CN3CCOCC3)c2C)c1	D1 mod 4.94 | D1 PAM confirm 7880 | Isoprot counter inactive
Cc1nc(SCC#N)c2c(C)c(C)sc2n1	D1 mod 5.8 | D1 PAM confirm 13352 | D1 ag no DA inactive | Isoprot counter 3812
CC1(C)Cc2c(sc3c2c(=N)n(Cc2ccco2)c(=O)n3Cc2ccc(Cl)cc2)CO1	D1 mod 24.5 (no result: S1P3 agonist, S1P1 ag-PAM) | D1 PAM confirm 24660 | D1 ag no DA inactive | Isoprot counter 8816
CCn1cc(C(=O)NC2CCCCC2C)c(=O)c2ccc(C)nc21 (centres undefined)	none
CCOC(=O)CSc1nc2c(c(=O)[nH]c(=O)n2C)n1CCCc1ccccc1	none (no result: M1 ag, M1 antag)
Cc1nc(NCc2ccco2)c2oc3ccccc3c2n1	D1 mod 6 (no result: S1P3 agonist, S1P1 ag-PAM) | D1 PAM confirm 11576 | Isoprot counter 2960
CC1(C(=O)NC2CCCCC2)CCC(=O)N1Cc1cccnc1 (centres undefined)	D1 mod 7.47 | D1 PAM confirm inactive | D1 ag no DA inactive | Isoprot counter inactive
Cc1ccc(C(=O)Nc2nc3ccc(S(C)(=O)=O)cc3s2)s1	none
CCC1(C)Cc2c(c(=O)n(-c3ccccc3)c3ncnc(N)c23)CO1 (centres undefined)	D1 mod 5.5 | D1 PAM confirm 10848 | Isoprot counter inactive
CCOC(=O)Cc1csc(NC(=O)CCN2C(=O)c3ccccc3C2=O)n1	none
Cc1nc2nc(C)c(CCC(=O)NCc3ccc4c(c3)OCO4)c(C)n2n1	none (no result: D1 mod)
CN1C(=O)C2(C(C#N)=C(N)Oc3c2oc(CO)cc3=O)c2ccccc21 (centres undefined)	D1 mod 8.9 (no result: S1P1 ag-PAM) | D1 PAM confirm inactive | D1 ag no DA inactive | Isoprot counter inactive
Cc1cc(C(=O)CSc2nc3ccc(Cl)cc3[nH]2)c(C)n1C	none
CCOC(=O)c1[nH]c2ccc(OC)cc2c1NC(=O)CN1CCSCC1	D1 mod 2.3 | D1 PAM confirm 6220 | D1 ag no DA inactive | Isoprot counter 3496
C=CCn1c(N2CCCCCC2)nc2c1c(=O)[nH]c(=O)n2C	D1 mod 6.42 | D1 PAM confirm 12744 | D1 ag no DA inactive | Isoprot counter 4560
Cc1ccccc1NC(=O)c1cc(S(=O)(=O)N2CCOCC2)ccc1F	none
CCOC(=O)c1[nH]c2cc(OC)c(OC)cc2c1NC(=O)CN(C)C1CCCCC1	D1 mod 4.32 | D1 PAM confirm 10140 | D1 ag no DA inactive | Isoprot counter 3920
CC(C)(C)Nc1nc(NC(C)(C)C)nc(-n2ccnc2)n1	D1 mod 5.7 | D1 PAM confirm 17956 | D1 ag no DA inactive | Isoprot counter 3732
O=C(N1CCOCC1)N1CCN(S(=O)(=O)c2ccccc2)C1	none
COc1ccc(N(C)S(=O)(=O)c2c(C)[nH]c(=O)[nH]c2=O)cc1	none
COC(=O)c1sc(NC(=O)c2ccco2)nc1C	none
Cc1nc(SCCO)c2oc3ccccc3c2n1	D1 mod 7.3 | D1 PAM confirm 10060 | Isoprot counter 3700
CCOC(=O)c1[nH]c2cc(OC)c(OC)cc2c1NC(=O)c1ccc2c(c1)OCO2	none (no result: S1P3 agonist, D1 mod, S1P1 ag-PAM)
CCCS(=O)(=O)N1CCC(C(=O)NCCCOCC)CC1	none
CC1(C)Cc2c(c(-c3ccco3)nc3n[nH]c(N)c23)CO1	D1 mod 11 | D1 PAM confirm 17288 | D1 ag no DA inactive | Isoprot counter 4488
